Assay results as given in ChEMBL document CHEMBL5576140, “Computational Design of Pore-Forming Peptides with Potent Antimicrobial and Anticancer Activities” (J Med Chem, 2024).

How the values were obtained:
[1] = Hemolytic activity against human RBC incubated for 1 hr by microplate reader analysis; format: toxicity, cell-based, Erythrocyte; settings: red blood cells (erythrocytes)
Procedure, shortened: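 Human red blood cells exposed to peptides up to 50 μM; hemolysis measured, IC50 derived where reached.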

[2] = test system: Staphylococcus aureus; assay: Antimicrobial activity against Staphylococcus aureus NE163 harboring single transposon insertion mutation in aureolysin at 30 uM incubated for 18 hrs relative to control; format: functional
Procedure, shortened: (§1)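 CA-MRSA USA300 LAC derivative JE2 and single transposon insertion mutants derived from JE2, each lacking an extracellular protease gene, were exposed to peptides up to 30 μM. The read-out was percent growth inhibition. Peptides were dissolved in PBS, and tests were run in triplicate.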

[3] = test system: Staphylococcus aureus; assay: Antimicrobial activity against Staphylococcus aureus NE1506 harboring single transposon insertion mutation in V8 protease at 30 uM incubated for 18 hrs relative to control; format: functional; procedure, shortened: as §1
[4] = Toxicity against reconstructed human skin model assessed as tissue viability at 50 uM incubated for 1 hr followed by compound washout measured after 42 hrs by MTT assay; format: tissue-based, Skin of body; settings: read-out: Activity
Procedure, shortened: (§2)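 Reconstructed human epidermis with stratum corneum, per OECD TG 439 skin irritation guideline. Tissues exposed 1 h to peptide at 50 μM, then 42 h post-treatment incubation. Viability read by MTT. Controls were SDS and melittin.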

[5] = test system: Staphylococcus aureus; assay: Antimicrobial activity against Staphylococcus aureus NE934 harboring single transposon insertion mutation in staphopain B at 30 uM incubated for 18 hrs relative to control; format: functional; procedure, shortened: as §1
[6] = Toxicity against reconstructed human skin model assessed as irritation at 50 uM incubated for 1 hr followed by compound washout measured after 42 hrs by MTT assay; format: tissue-based, Skin of body; procedure, shortened: as §2
[7] = test system: Staphylococcus aureus; assay: Antimicrobial activity against Staphylococcus aureus NE1740 harboring single transposon insertion mutation in staphopain A at 30 uM incubated for 18 hrs relative to control; format: functional; procedure, shortened: as §1
[8] = Stability in simulated pore POPC lipid bilayer membrane; format: physicochemical
Procedure, shortened: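 Coarse-grained MD with the "scaled" Martini force field, peptides in POPC membrane, 51 μs. Counts transmembrane peptides at 51 μs. Water beads within 2 nm vertically of membrane centre and peptide–peptide interaction energy averaged over 48–51 μs. Contacts (salt bridge or stacking) scored below 0.8 nm and called stable if present ≥50% of the time.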

[9] = test system: Escherichia coli; assay: Antimicrobial activity against Escherichia coli TOP10 incubated for 24 hrs by broth microdilution assay; format: functional
[10] = test system: Staphylococcus carnosus; assay: Antimicrobial activity against Staphylococcus carnosus CCM 4838T incubated for 24 hrs by broth microdilution assay; format: functional

With H-KKKKLKKILKKLFQFINQLENQLQEIKQNK-NH2 the IC50 at 1 h [1] was > 50 µM.
With H-KKKKLKKILKKLFQFIQQLDQQLQDIKQQK-NH2 the inhibition at 30 µM [2] was < 45%, the IC50 at 1 h [1] was > 50 µM and the inhibition at 30 µM [3] was < 45%. For the same substance, the viability at 1 h, 50 µM [4] was 100%, the inhibition at 30 µM [5] was < 45% and the Activity [6] was “Non-Toxic”. For the same substance, the inhibition at 30 µM [7] was < 45%.
With H-KKKKLKKILKKLFSFISSLDSSLSDIKSSK-NH2 the inhibition at 30 µM [2] was < 45%, the inhibition at 30 µM [3] was < 45% and the Stability [8] was “Stable”. For the same substance, the inhibition at 30 µM [5] was < 45% and the inhibition at 30 µM [7] was < 45%.
With H-KKKKLKKILKKLWQWINQLDNQLQDIKQNK-NH2 the IC50 at 1 h [1] was > 50 µM.
In the case of H-KKKKLKKLLKKLFQFLNQLDNQLQDLKQNK-NH2, the inhibition at 30 µM [2] is reported as < 45%, the inhibition at 30 µM [3] is reported as < 45% and the inhibition at 30 µM [5] is reported as < 45%. For the same substance, the inhibition at 30 µM [7] was < 45%.
H-KKKKLRRILRRLFQFINQLDNQLQDIKQNK-NH2 gave an IC50 at 1 h [1] of 49 µM.
In the case of H-KKKKMKKMMKKMFQFMNQMDNQMQDMKQNK-NH2, the inhibition at 30 µM [2] is reported as < 45%, the inhibition at 30 µM [3] is reported as < 45% and the inhibition at 30 µM [5] is reported as < 45%. The MIC [9] was > 50 µM and the inhibition at 30 µM [7] was < 45%.
With H-KKKKVKKVVKKVFQFVNQVDNQVQDVKQNK-NH2 the MIC [10] was > 50 µM, the inhibition at 30 µM [2] was < 45% and the inhibition at 30 µM [3] was < 45%. For the same substance, the inhibition at 30 µM [5] was < 45%, the MIC [9] was > 50 µM and the inhibition at 30 µM [7] was < 45%.
With H-KNQNLDDILNQLFQFINQLKNQLQKIKKKK-NH2 the MIC [9] was > 50 µM.
Substance H-RRRRLKKILKKLFQFINQLDNQLQDIRQNR-NH2 has an IC50 at 1 h [1] of 6.9 µM.
